Results from ChEMBL document CHEMBL1649171, “Metabolism of an alkyl polyamine analog by a polyamine oxidase from the microsporidian Encephalitozoon cuniculi” (Antimicrob Agents Chemother, 2009).
pKi: −log10 of the molar value. “And” between values parts separate entries of the source, which are not always exact repeats. Equal entries are not always repeated.

How the values were obtained:
[1] = system: Encephalitozoon cuniculi; test: Activity of Encephalitozoon cuniculi polyamine oxidase assessed as hydrogen peroxide release by spectrophotometry in presence of 1,15-bis{N-[O-phenyl)benzylamino}-4,12-diazapentadecane
Summary of the method: (§1)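 Crude spore extract (SDS-washed spores, glass-bead disrupted, clarified at 2,200 × g) in 0.1 M glycine, pH 7.0, with horseradish peroxidase and ABTS. Runs used N1-acetylspermine at 100–2,000 μM, alone or with the analog fixed at 5, 50 or 100 μM; the analog alone was run at 1–25 μM. Reactions were started with 67 μg extract, and A420 was read for 15 min. Kinetic constants came from Hanes-Woolf plots ([S]/V vs [S]).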

[2] = system: Encephalitozoon cuniculi; test: Activity of Encephalitozoon cuniculi polyamine oxidase assessed as hydrogen peroxide release by spectrophotometry
Summary of the method: (§2)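 Crude enzyme came from mature E. cuniculi spores collected from culture overlay. Spores were washed in PBS pH 6.8, given 1% SDS for 5 min, glass-bead disrupted to >80% breakage, and clarified at 2,200 × g. The 1 ml assay at 37°C held 0.1 M glycine pH 7.0, 10 U horseradish peroxidase, 5 mM ABTS and 22–220 μg protein. Substrate started the reaction. A420 was followed 15 or 30 min; initial linear rate minus no-substrate control.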

[3] = system: Encephalitozoon cuniculi; test: Activity of Encephalitozoon cuniculi polyamine oxidase assessed as hydrogen peroxide release per mg protein by spectrophotometry relative to 1 mM N'-acetylspermine; summary of the method: as §2
[4] = Inhibition of Encephalitozoon cuniculi polyamine oxidase assessed as hydrogen peroxide release using N'-acetylspermine substrate by spectrophotometry; summary of the method: as §1
[5] = system: Encephalitozoon cuniculi; test: Activity of Encephalitozoon cuniculi polyamine oxidase assessed as hydrogen peroxide release per mg protein by spectrophotometry relative to 0.1 mM N'-acetylspermine; summary of the method: as §2
[6] = system: Encephalitozoon cuniculi; test: Activity of Encephalitozoon cuniculi polyamine oxidase assessed as hydrogen peroxide release per mg protein by spectrophotometry
Summary of the method: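 Enzyme was a clarified glass-bead homogenate of SDS-washed mature spores (>80% breakage). Reactions at 37°C held 0.1 M glycine, pH 7.0, 10 U HRP, 5 mM ABTS and 22–220 μg protein, and were started with substrate (1 mM N1-acetylspermine or another, e.g. 0.1 mM). Peroxide was followed as ABTS oxidation at 420 nm (ε 3.6 × 10⁴ M⁻¹ cm⁻¹) for 15 or 30 min. Values are the initial linear rate minus a no-substrate control.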

Row | Km [1] [µM] | Vmax [1] [µM/min] | Activity [6] | Structure (SMILES) | Km [2] [µM] | Vmax [2] [µM/min] | fold change (FC) [3] | pKi [4] | fold change (FC) [5]
1 | 15 | 17.5 | – | CC(=O)NCCCNCCCCNCCCN | 30 | 10 | – | – | –
2 | – | – | – | c1ccc(-c2ccccc2CNCCCNCCCCCCCNCCCNCc2ccccc2-c2ccccc2)cc1 | 2 | 7.6 | 0.31 | 4.40 | 0.8
3 | – | – | 1370 nmol/min and 690 nmol/min | c1ccc(CNCCCNCCCCCCCNCCCNCc2ccccc2)cc1 | – | – | 0.89 | – | 0.98
